STAT3 blocker: inhibitors of IL-6 induced STAT3 signaling. inhibition, % at 5.5 µM. 190,000 compounds, 0.89% hits. U3A cells, IL-6 STAT3-luciferase reporter, luminescence; host cell line lacks STAT1. AID 862;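 active = inhibition above the mean inhibition across all screened compounds plus 3 SD, cut at about 44% in these data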
STAT1 inh-1: STAT1 signaling inhibition. 200,000 compounds, 0.35% hits. inhibition, % at 5.5 µM. NIH 3T3 STAT1-luciferase reporter, IFN-gamma, luminescence;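 active = inhibition above a set limit, the mean inhibition across all tested compounds plus 3 SD, cut at about 34% in these data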
STAT3 activator: activators of IL-6 induced STAT3 signaling; U3A cells, IL-6 STAT3-luciferase reporter, luminescence; 100% = signal with IL-6 EC80 alone; activation (% of control), % at 5.6 µM; 190,000 compounds, 0.91% hits; AID 871;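 active = activation above the screen-wide mean of compound activation plus 3 SD, cut at about 130% in these data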
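system = STAT3-luciferase reporter U3A cells | reagent = IL-6 stimulus at 33 ng/mL final | timing = 1 h compound pre-exposure, 6 h IL-6 stimulation, 37 °C | measured by = luminescence | evaluation = % activation versus median of IL-6-stimulated wells | control set = IL-6-only wells as 100% reference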
NF-kB neuron act: raises NF-kB expression in human neuronal cells | NF-kB reporter expression; stronger effect = higher value | 190,000 compounds, 1.6% hits | AID 1239 | fold change at 12.5 µM; in the data active = fold change above about 3.3
APP 5'UTR act: activates APP 5'UTR luciferase reporter | 190,000 compounds, 1% hits | activation, % at 2 µM | SH-SY5Y APP 5'UTR luciferase reporter, luminescence; zero percent = DMSO vehicle wells;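 active = activation above a set limit, based on mean plus 3 SD of controls, cut at about 140% in these data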
STAT1 act: STAT1 signaling activation; NIH 3T3 STAT1-luciferase reporter, IFN-gamma, luminescence; 100% = IFN-gamma alone, no compound; activation (% of control), % at 5.5 µM; 200,000 compounds, 2.6% hits; AID 932;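 active = activation above the screen-wide mean activation plus 3 SD, cut at about 130% in these data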
STAT1 inh-2: STAT1 inhibition, confirmation assay; 200 compounds, 55% hits; shares compounds with STAT1 inh-1; inhibition, % at 5.5 µM; AID 1263; NIH 3T3 STAT1-luciferase reporter, IFN-gamma, luminescence;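 active = triplicate mean inhibition exceeding the hit cutoff computed for the primary STAT1 screen, cut at about 35% in these data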
NFkB inh: NF-kappaB inhibition in STAT1 inhibitor counter-screen. shares compounds with STAT1 inh-1. HEK293T NF-kB luciferase reporter, TNF-alpha induced, luminescence. inhibition, % at 5.7 µM. 200 compounds, 30% hits. AID 1303;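 active = inhibition above the mean of solvent-only control wells plus 3 SD of those wells, cut at about 15% in these data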
STAT3 inh 2: STAT3 inhibition in STAT1 inhibitor counter-screen; shares compounds with STAT1 inh-1; U3A cells, IL-6 STAT3 luciferase reporter, luminescence; cells lacking STAT1; inhibition, % at 5.7 µM; 200 compounds, 20% hits; AID 1310;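 active = inhibition above the mean of solvent-only control wells plus 3 SD, set per campaign, cut at about 25% in these data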
A number is an active result; i = inactive; nt = no result shown. Shown are actives, neighbours in structure and some others; about 5.1% of the full set was active somewhere.

SMILES	STAT3 blocker	STAT1 inh-1	STAT3 activator	NF-kB neuron act	APP 5'UTR act	STAT1 act	STAT1 inh-2	NFkB inh	STAT3 inh 2
Cc1ccc(Cc2nnc3n(-c4cccc(C)c4)nc(C(=O)c4ccccc4)n3c2=O)cc1	i	i	i	i	i	i	nt	nt	nt
O=C(COc1c(CO)cc(Br)cc1CO)NC1CCCc2ccccc21 (centres undefined)	i	i	i	i	i	i	nt	nt	nt
c1ccc(CNc2ncnc3nc[nH]c23)nc1	i	i	i	i	i	i	nt	nt	nt
CCc1ccc(-c2nc(CSCC(=O)NCc3ccco3)c(C)o2)cc1	i	83	i	i	i	i	75	37	i
CCSc1ncc(/C=N/Nc2ccccc2)n1C	i	i	i	i	i	i	nt	nt	nt
CCOC(=O)C(=CNc1cc(C)nn1-c1ccc(Cl)cc1)C(=O)OCC	i	59	i	i	i	i	55	17	i
CC(C)CNC(=O)COC(=O)c1c2c(nc3ccccc13)/C(=C/c1cccs1)CC2	i	38	i	i	i	i	i	i	i
Cc1nn(Cc2ccc(F)cc2)c(C)c1NC(=O)CCCn1nc([N+](=O)[O-])cc1C	i	i	i	i	i	i	nt	nt	nt
COc1cccc(C(=O)Nc2nc3c(s2)CN(C)CC3)c1	i	i	i	i	i	i	nt	nt	nt
O=C(Nc1nc2ccccc2n1CCN1CCOCC1)c1ccc(COc2ccccc2Br)o1	i	i	i	i	i	i	nt	nt	nt
CN1CCN(Cc2nc3ccccc3c(=O)n2Cc2nc(-c3ccccc3F)cs2)CC1	i	50	i	i	i	i	51	i	i
Cc1ccc(-n2nnc(-c3nccs3)n2)cc1	nt	82.7	nt	i	i	i	48.6	76.3	84.8
CCCCC(=O)N/N=C(C)/C=C/c1ccccc1F	i	45	i	i	i	i	i	i	i
Fc1ccc(-c2cnn3c(-c4cccs4)ccnc23)cc1	i	35	i	6.7	220	i	i	22	i
O=c1cc(CSc2nc3ccccc3c(=O)[nH]2)c2ccc(O)cc2o1	i	69.5	i	i	i	i	51.9	i	i
CCOC(=O)C1=C(CC)Nc2ccccc2N=C1NC(=O)c1ccc(OC)c(S(=O)(=O)N2CCCCC2C)c1 (centres undefined)	i	37.2	i	i	i	i	i	i	i
CCN(CC(=O)NCc1ccc(Cl)cc1)C(=O)/C=C/c1cccs1	i	68.2	i	i	i	i	i	i	i
CC(C)(C)n1ncc2c(=O)n(CC(=O)NCc3ccco3)cnc21	i	i	i	i	i	i	nt	nt	nt
Cc1cccnc1NC(=O)c1c(O)c2cccc3c2n(c1=O)CCC3	i	i	i	i	i	i	nt	nt	nt
O=C(Cn1cnc([N+](=O)[O-])n1)N/N=C/c1cc(Cl)ccc1O	i	i	i	i	i	i	nt	nt	nt
CN1CCC(NC(=S)NC2CC2)CC1	i	i	i	i	i	i	nt	nt	nt
COc1ccc(-c2cc(C(F)(F)F)nc(S(=O)(=O)CCCC(=O)Nc3cccc(O)c3)n2)cc1OC	i	38.3	i	i	i	i	38.6	i	i
COc1ccccc1-c1cc(C(F)(F)F)nc(S(=O)(=O)CCCC(=O)N2CCOCC2)n1	i	42.6	i	i	i	i	44.4	i	i
CC1=NN(c2nc3ccccc3[nH]2)C(=O)/C1=C/N(C)C	i	41.2	i	i	i	i	i	i	i
CCOc1cc(-c2noc(N)c2C#N)cc(OCC)c1OCC	i	40	i	i	i	i	42	i	i
SMILES	STAT3 blocker	STAT1 inh-1	STAT3 activator	NF-kB neuron act	APP 5'UTR act	STAT1 act	STAT1 inh-2	NFkB inh	STAT3 inh 2
Cc1cccc(/C=C(\c2nc3ccccc3[nH]2)S(=O)(=O)c2ccccc2)c1	i	38.4	i	i	i	i	46.8	i	i
CCOC(=O)c1c(-c2ccccc2)csc1NC(=O)c1cc2ccccc2oc1=O	i	i	i	i	i	i	nt	nt	nt
Cc1cc(C)n(S(=O)(=O)/C=C/c2ccccc2)n1	i	38	i	i	i	i	42	i	i
CCc1ccc(NC(=O)c2cc(-c3ccc(OC)cc3)on2)cc1	i	i	i	i	i	i	nt	nt	nt
CCOC(=O)CSc1nnc(SCCN2C(=O)c3ccccc3C2=O)s1	i	i	i	i	i	i	nt	nt	nt
Cc1cc(C(=O)COC(=O)CNC(=O)c2ccccc2)c(C)n1CC1CCCO1 (centres undefined)	i	37	i	i	i	i	i	i	i
CCOC(=O)c1c(C)nc2sc3c(=O)n(-c4ccc(OC)cc4)nnc3c2c1-c1ccc(OC)cc1	i	50	i	i	i	i	48	i	i
COCCn1c(C)cc(C(=O)COc2ccc(C)nc2[N+](=O)[O-])c1C	i	35.9	i	i	i	i	i	i	i
O=C(C1CCC(CNc2nc(=S)[nH]c3ccccc23)CC1)N1CCN(c2ccc(F)cc2)CC1 (centres undefined)	i	48	i	i	i	i	i	i	i
Nc1nonc1-c1nc2ccccc2n1CC(=O)N/N=C\c1ccc(-c2ccc(Cl)cc2)o1	i	i	i	i	i	i	nt	nt	nt
Cc1oc(-c2ccc(Cl)cc2)nc1CN1CCCC(C(=O)NCc2ccco2)C1 (centres undefined)	i	i	i	i	i	i	nt	nt	nt
CC(C)c1nnc(NC(=O)CCS(=O)(=O)c2nc(-c3cccs3)cc(C(F)(F)F)n2)s1	i	37	i	i	i	i	44	15	i
Cc1ccccc1NC(=O)C(=Cc1ccc(C(=O)O)cc1)C(=O)Nc1ccccc1C	i	41.0	i	i	i	i	46.1	i	i
Cc1sc(-c2ccccn2)nc1OC(=O)c1ccc(F)cc1F	i	74.4	i	i	i	i	50.4	24.3	i
Cc1csc(NC(=O)CSc2nnc(-c3ccoc3C)n2Cc2ccco2)n1	i	i	i	i	i	i	nt	nt	nt
CCN(CC)S(=O)(=O)c1cccc(NC2=NCC(C)S2)c1 (centres undefined)	i	i	i	i	i	i	nt	nt	nt
COc1ccc(OCC(=O)Nc2ccc(N3CCN(C(=O)c4ccco4)CC3)cc2)cc1	i	i	i	i	i	i	nt	nt	nt
Cc1oc2c(c1C(=O)NCc1cccnc1)C(=O)c1ccccc1C2=O	nt	89.5	nt	i	i	i	97.7	73.9	65.3
CCOc1ccc(NC(=S)NN2CCN(C)CC2)cc1	i	i	i	i	i	i	nt	nt	nt
CN1CCN(Cc2nc3ccccc3c(=O)n2Cc2nc(-c3ccc4ccccc4c3)cs2)CC1	i	45	i	16	i	i	40	i	i
CC(=O)Nc1nc2cc3c(cc2s1)OCO3	i	i	i	i	i	i	nt	nt	nt
COC(=O)c1sc2nc(CN3CCN(c4cccc(C(F)(F)F)c4)CC3)[nH]c(=O)c2c1C	i	i	i	i	i	i	nt	nt	nt

Assay outcomes: PubChem, several laboratories
